# Assay results as given in ChEMBL document CHEMBL2062372, “Biotin analogues with antibacterial activity are potent inhibitors of biotin protein ligase” (ACS Med Chem Lett, 2012).
# What was measured:
# [1] = Displacement of [3H]-biotin from Staphylococcus aureus BPL after 20 mins by scintillation counting
# Outline: (§1)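 Purified recombinant BPL was tested in an in vitro biotinylation assay that measured incorporation of radiolabeled biotin into protein. Ki is reported where inhibition was seen, as the mean (standard error) of three independent experiments.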
# [2] = Displacement of [3H]-biotin from Escherichia coli BPL after 20 mins by scintillation counting; outline: as §1
# Biotin--protein ligase = molecular target: T1, Biotin--protein ligase (Homo sapiens, UniProt P50747); assay: Displacement of [3H]-biotin from human BPL after 20 mins by scintillation counting; outline: as §1
# T1 sequence (P50747 whole entry): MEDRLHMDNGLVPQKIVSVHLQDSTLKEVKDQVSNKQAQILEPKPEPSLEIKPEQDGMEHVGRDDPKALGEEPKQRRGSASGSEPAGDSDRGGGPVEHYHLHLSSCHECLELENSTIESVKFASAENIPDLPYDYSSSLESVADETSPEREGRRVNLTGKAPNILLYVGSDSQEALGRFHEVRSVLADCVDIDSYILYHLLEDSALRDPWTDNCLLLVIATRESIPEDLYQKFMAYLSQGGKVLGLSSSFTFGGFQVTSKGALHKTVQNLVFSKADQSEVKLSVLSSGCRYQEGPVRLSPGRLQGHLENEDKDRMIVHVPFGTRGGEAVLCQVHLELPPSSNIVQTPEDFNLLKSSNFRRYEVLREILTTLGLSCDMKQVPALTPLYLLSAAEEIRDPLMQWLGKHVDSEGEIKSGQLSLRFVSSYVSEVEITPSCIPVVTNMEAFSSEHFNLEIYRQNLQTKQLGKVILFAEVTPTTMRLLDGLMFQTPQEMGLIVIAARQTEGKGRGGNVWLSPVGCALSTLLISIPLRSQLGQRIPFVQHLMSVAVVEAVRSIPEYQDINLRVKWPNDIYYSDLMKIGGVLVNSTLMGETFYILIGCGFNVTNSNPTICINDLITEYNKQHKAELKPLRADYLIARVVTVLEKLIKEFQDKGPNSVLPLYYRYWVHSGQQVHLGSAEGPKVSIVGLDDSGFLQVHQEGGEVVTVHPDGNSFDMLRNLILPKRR
# [3] = Selectivity ratio of Ki for human BPL to Ki for Staphylococcus aureus BPL
# Outline: (§2)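 Selectivity is the ratio of Ki values from the radiolabeled-biotin incorporation assay with purified recombinant BPLs. Each Ki is the mean of three independent experiments.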
# [4] = Selectivity ratio of Ki for Escherichia coli BPL to Ki for human BPL; outline: as §2
# [5] = Selectivity ratio of Ki for Escherichia coli BPL to Ki for Staphylococcus aureus BPL; outline: as §2
# [6] = Binding affinity to Staphylococcus aureus BPL by surface plasmon resonance
# Outline: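 S. aureus BPL was immobilized on the SPR surface, with varying inhibitor concentrations in the running buffer. Ka and kd come from the sensorgrams. KD was calculated from steady-state affinity where on and off rates were too fast for kinetic evaluation.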
# Staphylococcus aureus [7] = assay: Antibacterial activity against methicillin-susceptible Staphylococcus aureus after 16 to 24 hrs by broth microdilution method; format: functional
# Staphylococcus aureus [8] = assay: Antibacterial activity against methicillin-resistant Staphylococcus aureus after 16 to 24 hrs by broth microdilution method; format: functional
# Staphylococcus = assay: Antibacterial activity against coagulase-negative Staphylococcus after 16 to 24 hrs by broth microdilution method; format: functional
# HepG2 = assay: Cytotoxicity against human HepG2 cells assessed as change in metabolic activity at 64 ug/ml after 24 to 48 hrs by WST1 assay; format: ADME, cell-based
SMILES,Ki (Biotin--protein ligase) [µM],Ratio Ki [3],Ratio Ki [4],Ratio Ki [5],Ki [1] [µM],Ki [2] [µM],Kd [6] [µM],MIC50 (Staphylococcus aureus [7]) [µg/mL],MIC90 (Staphylococcus aureus [7]) [µg/mL],MIC50 (Staphylococcus aureus [8]) [µg/mL],MIC90 (Staphylococcus aureus [8]) [µg/mL],MIC50 (Staphylococcus) [µg/mL],MIC90 (Staphylococcus) [µg/mL],Activity (HepG2)
C#CCCCC[C@@H]1SC[C@@H]2NC(=O)N[C@@H]21,0.2,2.5,4.5,11.3,0.08,0.9,0.08,8,16,8,16,4,8,Non-toxic
C#CCCCCCC[C@@H]1SC[C@@H]2NC(=O)N[C@@H]21,12,5,1.7,8.3,2.4,20,–,–,–,–,–,–,–,Non-toxic
CCCCC[C@@H]1SC[C@@H]2NC(=O)N[C@@H]21,0.14,2.8,7.9,22,0.05,1.1,0.06,8,16,8,16,2,8,Non-toxic
NCCCC[C@@H]1SC[C@@H]2NC(=O)N[C@@H]21,> 20,–,–,–,> 20,> 20,–,–,–,–,–,–,–,–

# Second part, led by results:
Ki (Biotin--protein ligase) [µM],Ratio Ki [3],Ratio Ki [4],Ratio Ki [5],SMILES,Ki [1] [µM],Ki [2] [µM],Kd [6] [µM],MIC50 (Staphylococcus aureus [7]) [µg/mL],MIC90 (Staphylococcus aureus [7]) [µg/mL],MIC50 (Staphylococcus aureus [8]) [µg/mL],MIC90 (Staphylococcus aureus [8]) [µg/mL],MIC50 (Staphylococcus) [µg/mL],MIC90 (Staphylococcus) [µg/mL],Activity (HepG2)
3.5,11.7,2.1,24.4,C#CCCCCC[C@@H]1SC[C@@H]2NC(=O)N[C@@H]21,0.3,7.33,–,–,–,–,–,–,–,Non-toxic
> 20,–,–,–,NCCCCC[C@@H]1SC[C@@H]2NC(=O)N[C@@H]21,> 20,> 20,–,–,–,–,–,–,–,–
6.43,12.4,1.1,14,CCCCCC[C@@H]1SC[C@@H]2NC(=O)N[C@@H]21,0.52,7.3,–,–,–,–,–,–,–,Non-toxic
> 20,–,–,–,O=C1N[C@H]2[C@H](CS[C@H]2CCCCCCO)N1,> 20,> 20,–,–,–,–,–,–,–,Non-toxic
3.85,1.1,1,1.2,O=C1N[C@H]2[C@H](CS[C@H]2CCCCCO)N1,3.37,3.96,2.5,–,–,–,–,–,–,–
